# Assay results as given in ChEMBL document CHEMBL4028907, “Semisynthesis and Biological Evaluation of Xanthone Amphiphilics as Selective, Highly Potent Antifungal Agents to Combat Fungal Resistance” (J Med Chem, 2017).
# Legend:
# [1] = tested on: Candida albicans; test: Antifungal activity against Candida albicans ATCC 10231 after 24 hrs by two fold serial dilution method; type: functional; conditions: ATCC 10231, 24 h
# Procedure, shortened: (§1)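 Candida grown on Sabouraud dextrose agar at 35 °C for 24 h, adjusted to ~5×10^3 CFU/mL. Two-fold dilutions from 100 to 0.78 μg/mL in Sabouraud dextrose broth, incubated at 35 °C for 24 h. MIC is the lowest concentration inhibiting growth by eye and by OD600. CLSI-based with minor modifications.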
# [2] = tested on: Candida albicans; test: Antifungal activity against drug resistant Candida albicans DF2672R after 24 hrs by two fold serial dilution method; type: functional; procedure, shortened: as §1
# [3] = Selectivity index, ratio of HC50 for New Zealand white rabbit RBC to MIC for Candida albicans ATCC 10231
# [4] = Dissociation constant, pKa of compound; type: physicochemical
SMILES,MIC [1] [µg/mL],MIC [2] [µg/mL],Selectivity Index [3],pKa [4]
COc1c(OCC(=O)N[C@@H](CCCNC(=N)N)C(N)=O)cc2oc3cc(OCC(=O)N[C@@H](CCCNC(=N)N)C(N)=O)c(CC=C(C)C)c(O)c3c(=O)c2c1CC=C(C)C,6.25,6.25,20.5,
CC[N+](C)(CC)CC(O)COc1cc2oc3cc(OCC(O)C[N+](C)(CC)CC)c(OC)c(CC=C(C)C)c3c(=O)c2c(O)c1CC=C(C)C.[I-].[I-] (stereo unspecified),12.5,6.25,2.9 to 5.7,
COc1c(OCC(O)CNCc2ccc(F)cc2)cc2oc3cc(OCC(O)CNCc4ccc(F)cc4)c(CC=C(C)C)c(O)c3c(=O)c2c1CC=C(C)C (stereo unspecified),6.25,6.25,> 64,
CCCCCCN(CCCCCC)CC(O)COc1cc2oc3cc(OCC(O)CN(CCCCCC)CCCCCC)c(OC)c(CC=C(C)C)c3c(=O)c2c(O)c1CC=C(C)C (stereo unspecified),12.5,12.5,> 32,
COC(=O)[C@H](CCCNC(=N)N)NC(=O)[C@H](CCCNC(=N)N)NC(=O)COc1cc2oc3cc(OCC(=O)N[C@@H](CCCNC(=N)N)C(=O)N[C@@H](CCCNC(=N)N)C(=O)OC)c(OC)c(CC=C(C)C)c3c(=O)c2c(O)c1CC=C(C)C,6.25,12.5,22.2 to 44.4,
COc1c(OCC(O)CN(C)Cc2ccccc2)cc2oc3cc(OCC(O)CN(C)Cc4ccccc4)c(CC=C(C)C)c(O)c3c(=O)c2c1CC=C(C)C (stereo unspecified),12.5,6.25,> 32,
COc1c(OCC(O)CN(C)C)cc2oc3cc(OCC(O)CN(C)C)c(CC=C(C)C)c(O)c3c(=O)c2c1CC=C(C)C (stereo unspecified),6.25,6.25,4.8,
CCCCCCCCNCC(O)COc1cc2oc3cc(OCC(O)CNCCCCCCCC)c(OC)c(CC=C(C)C)c3c(=O)c2c(O)c1CC=C(C)C (stereo unspecified),> 50,> 50,,
COc1c(OCC(O)CN2CCNCC2)cc2oc3cc(OCC(O)CN4CCNCC4)c(CC=C(C)C)c(O)c3c(=O)c2c1CC=C(C)C (stereo unspecified),12.5,12.5,2.6,9.55
COc1c(OCC(O)CNCCN)cc2oc3cc(OCC(O)CNCCN)c(CC=C(C)C)c(O)c3c(=O)c2c1CC=C(C)C (stereo unspecified),6.25,12.5,2.4 to 4.8,
C[C@@H]1[C@H](O)[C@@H](C)/C=C/C=C/C=C/C=C/C=C/C=C/C=C/[C@H](O[C@@H]2O[C@H](C)[C@@H](O)[C@H](N)[C@@H]2O)C[C@@H]2O[C@](O)(C[C@@H](O)C[C@@H](O)[C@H](O)CC[C@@H](O)C[C@@H](O)CC(=O)O[C@H]1C)C[C@H](O)[C@H]2C(=O)O [AMPHOTERICIN B],,0.2,,
CN(C/C=C/C#CC(C)(C)C)Cc1cccc2ccccc12 [TERBINAFINE],,3.13,,
CCCCCCNCC(O)COc1cc2oc3cc(OCC(O)CNCCCCCC)c(OC)c(CC=C(C)C)c3c(=O)c2c(O)c1CC=C(C)C (stereo unspecified),12.5,12.5,27.5,
CC[C@@H]([C@H](C)O)n1ncn(-c2ccc(N3CCN(c4ccc(OC[C@@H]5CO[C@@](Cn6cncn6)(c6ccc(F)cc6F)C5)cc4)CC3)cc2)c1=O [POSACONAZOLE],,12.5,,
COc1c(OCC(O)CN2CCCC2)cc2oc3cc(OCC(O)CN4CCCC4)c(CC=C(C)C)c(O)c3c(=O)c2c1CC=C(C)C (stereo unspecified),6.25,6.25,4.2,11.3
COc1c(OCC(O)CNC(CO)(CO)CO)cc2oc3cc(OCC(O)CNC(CO)(CO)CO)c(CC=C(C)C)c(O)c3c(=O)c2c1CC=C(C)C (stereo unspecified),6.25,6.25,3.9,
COc1c(OCC(O)CN)cc2oc3cc(OCC(O)CN)c(CC=C(C)C)c(O)c3c(=O)c2c1CC=C(C)C (stereo unspecified),6.25,6.25,7.9,10.5
COc1c(OCC(O)CN2CCCCC2)cc2oc3cc(OCC(O)CN4CCCCC4)c(CC=C(C)C)c(O)c3c(=O)c2c1CC=C(C)C (stereo unspecified),6.25,6.25,5.1,11.2
